Compound activity deposited in PubChem BioAssay by several laboratories.
TNAP act hiacc – TNAP activators at high phosphate acceptor level, primary screen, biochemical, luminescence, uHTS; Alkaline phosphatase, tissue-nonspecific isozyme (Homo sapiens), P05186; purified TNAP, CDP-star luminescence, 1 M DEA, 30 min; hits give high values; 0 = EDTA background, 1 = DMSO-only activity; activation factor at 20 µM; 200,000 tested, under 10 active;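 active = activation factor at least 2 at 20 µM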
Target sequence (P05186 whole entry, looked up): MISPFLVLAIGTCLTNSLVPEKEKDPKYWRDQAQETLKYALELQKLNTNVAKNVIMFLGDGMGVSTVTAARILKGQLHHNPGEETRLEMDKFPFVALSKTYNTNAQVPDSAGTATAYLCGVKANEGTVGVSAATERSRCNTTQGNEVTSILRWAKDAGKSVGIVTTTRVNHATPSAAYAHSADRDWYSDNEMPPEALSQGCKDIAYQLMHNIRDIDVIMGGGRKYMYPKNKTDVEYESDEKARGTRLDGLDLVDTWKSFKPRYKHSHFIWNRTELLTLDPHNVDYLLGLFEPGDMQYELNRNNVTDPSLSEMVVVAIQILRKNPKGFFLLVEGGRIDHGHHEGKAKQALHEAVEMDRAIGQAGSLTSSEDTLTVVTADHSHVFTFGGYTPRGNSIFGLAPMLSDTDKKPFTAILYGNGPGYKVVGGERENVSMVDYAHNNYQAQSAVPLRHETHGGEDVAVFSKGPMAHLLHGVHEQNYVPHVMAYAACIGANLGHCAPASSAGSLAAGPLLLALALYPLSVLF
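Dosing: 20 µM single point. System: human TNAP. Amount: TNAP 1/800 final. Incubation: 30 min, room temperature. Read-out: TNAP activation factor scaled between EDTA and DMSO control wells. Signal: luminescence from CDP-star hydrolysis. Medium: 1 M DEA, pH 9.8, Mg2+, Zn2+. Control set: EDTA negative control, DMSO positive control.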
TNAP inh no acc – human TNAP enzyme inhibitors, primary screen, biochemical, luminescent, no phosphate acceptor, uHTS; Alkaline phosphatase, tissue-nonspecific isozyme (Homo sapiens), P05186; purified TNAP, CDP-star luminescence, 30 min; inhibition, % at 20 µM; 200,000 compounds, 0.26% hits; AID 1012, 2008;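 active = tissue-nonspecific alkaline phosphatase inhibition above about 50% at 20 µM in the single-dose screen, limit read from the data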;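 note: 0% = DMSO negative control and 100% = EDTA positive control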
TNAP inh hiacc – human TNAP enzyme inhibitors, primary screen, biochemical, luminescent, high phosphate acceptor level, uHTS. Alkaline phosphatase, tissue-nonspecific isozyme (Homo sapiens), P05186. AID 1135, 2008. inhibition, % at 20 µM. purified TNAP, CDP-star luminescence, 1 M DEA. 200,000 compounds, 0.03% hits;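 active = over 50% inhibition of tissue-nonspecific alkaline phosphatase at 20 µM in the single-dose screen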;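 note: plate controls were DMSO wells for no effect and EDTA-quenched wells as full inhibition for full effect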
PTEN del growth – growth suppression of PTEN-null HCT116, primary screen, cell-based, CellTiter-Glo. 140,000 compounds, 1.2% hits. HCT116 PTEN-null viability, 60 h; hits give low values. viability, % at 10 µM. AID 827, 2007;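 active = viability at or below a set limit, 4 SD under the median of all tested compounds, cut at about 3.7% in these data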;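 note: PTEN knockout HCT116 line with beta catenin targeted HCT116 as companion control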
Lmaj promast – Leishmania major promastigote growth inhibition, primary screen; Leishmania major promastigotes, resazurin fluorescence viability; inhibition, % at 10 µM; 200,000 compounds, 9% hits; AID 1063, 2008; in the data active = inhibition above about 50%;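 note: promastigotes grown with compound for 44 hours at 28 °C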
HCT116 bCat-KO – primary screen for growth suppressors in beta-catenin knockout HCT116 cells (colon tumor, human); viability, % at 10 µM; HCT116 beta-catenin knockout viability, CellTiter-Glo, 60 h; hits give low values; AID 818, 2007; 140,000 compounds, 1.5% hits;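 active = viability at or under a set limit, the compound median less 4 SD, cut at about 6% in these data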;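 note: 0% = Hyamine 1622 control at 20 µM and 100% = untreated cell control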
Starred values were filed as active, the others as inactive. Rows were chosen to be rich in hits. Some 9.6% of all compounds tested hit in one or more screens of this group.

For COCc1cc(=O)[nH]c(Nc2nc3ccc(C)cc3o2)n1 the results were TNAP act hiacc 1, TNAP inh no acc -51.1, TNAP inh hiacc -4.4, PTEN del growth 5.4, Lmaj promast 99.2* and HCT116 bCat-KO 6.6.
For CCCS(=O)(=O)c1c(S(=O)(=O)CCC)c2c(C)cccn2c1C(=O)OC the results were TNAP act hiacc 1, TNAP inh no acc -4.5, TNAP inh hiacc 0.4, PTEN del growth 87.2, Lmaj promast -4.2 and HCT116 bCat-KO 89.8.
NS(=O)(=O)c1cccc(NC(=O)COC(=O)Cc2ccc(Cl)cc2)c1 was read as TNAP act hiacc 1, TNAP inh no acc 4.1, TNAP inh hiacc 4.8 and Lmaj promast -3.0.
COc1ccc(CCNC(=O)c2ccc(SC)cc2OC)cc1 was read as TNAP act hiacc 0.9, TNAP inh no acc -4.9, TNAP inh hiacc 5.6 and Lmaj promast 13.7.
For Cc1ccc(S(=O)(=O)Nc2ccc(C(=O)Nc3cc(C)on3)cc2)cc1 the results were TNAP act hiacc 1, TNAP inh no acc -3.0, TNAP inh hiacc -0.1, PTEN del growth 97.2, Lmaj promast 6.7 and HCT116 bCat-KO 100.1.
For COc1ccc(N2CCN(C(=O)C(C)(C)Oc3ccc(Cl)cc3)CC2)cc1 the results were TNAP act hiacc 1, TNAP inh no acc 1.7, TNAP inh hiacc 1.6, PTEN del growth 78.8, Lmaj promast 98.2* and HCT116 bCat-KO 74.6.
`CCOC(=O)N1C(=O)C2(CCCCC2)N(c2ccccc2Cl)C1=S` gave TNAP act hiacc 1.1, TNAP inh no acc 5.9, TNAP inh hiacc -6.7, PTEN del growth 87.5, Lmaj promast 16.1 and HCT116 bCat-KO 86.0.
For Cc1ccc(CNC(=O)CSc2ccc(-c3ccco3)nn2)cc1 the results were TNAP act hiacc 1, TNAP inh no acc -0.5, TNAP inh hiacc 0.8, PTEN del growth 95.1, Lmaj promast 63.0* and HCT116 bCat-KO 89.5.
`OC(COc1ccccc1)CN1CCCC1` (centres undefined) gave TNAP act hiacc 1.1, TNAP inh no acc -7.3, TNAP inh hiacc -5.9 and Lmaj promast -4.8.
`CC1CC(C)CN(S(=O)(=O)c2ccc(C(=O)Nc3nnc(-c4cccs4)o3)cc2)C1` (centres undefined) gave TNAP act hiacc 1, TNAP inh no acc -19.6, TNAP inh hiacc -4.9, PTEN del growth 6.8, Lmaj promast 99.7* and HCT116 bCat-KO 14.1.
`CC1CCc2nc(NC(=O)CN3CCN(c4ccccc4)CC3)sc2C1` (centres undefined) gave TNAP act hiacc 1.1, TNAP inh no acc -19.4, TNAP inh hiacc -7.7, PTEN del growth 88.8, Lmaj promast -4.3 and HCT116 bCat-KO 90.4.
Screening CCOC(=O)c1ccccc1NC(=S)N1CCN(C2CCCCC2)CC1 returned TNAP act hiacc 1, TNAP inh no acc -2.5, TNAP inh hiacc 3.3 and Lmaj promast 48.1.
Screening CC1C(c2ccccc2)N(C)C(c2ccccc2)CC1(O)c1ccccc1 (centres undefined) returned TNAP act hiacc 1, TNAP inh no acc 0.6, TNAP inh hiacc 1.2, PTEN del growth 38.3, Lmaj promast 98.1* and HCT116 bCat-KO 57.8.
Nc1nc(CN2CCC(Cc3ccccc3)CC2)nc(Nc2ccccc2)n1 was read as TNAP act hiacc 1.1, TNAP inh no acc -15.5, TNAP inh hiacc -8.7, PTEN del growth 68.6, Lmaj promast 100.3* and HCT116 bCat-KO 56.2.
CN(C(=O)c1ccc(C(=O)N(C)C2CCCCC2)cc1)C1CCCCC1 was read as Lmaj promast -1.7.
`COCCN(Cc1cc2cc(C)ccc2n2nnnc12)C(=S)Nc1ccc(C)cc1` gave TNAP act hiacc 1, TNAP inh no acc 2.6, TNAP inh hiacc -2.0 and Lmaj promast 56.6*.
CCCCN1C2=NCCCN2c2ccccc21 was read as TNAP act hiacc 1.1, TNAP inh no acc -14.7, TNAP inh hiacc -5.8, PTEN del growth 67.7, Lmaj promast 18.7 and HCT116 bCat-KO 72.5.
Screening COC(=O)c1ccc(C(=O)OC)c(NC2=NS(=O)(=O)c3ccccc32)c1 returned TNAP act hiacc 1, TNAP inh no acc -9.1, TNAP inh hiacc -0.7, PTEN del growth 85.5, Lmaj promast -1.5 and HCT116 bCat-KO 85.9.
For CCCc1nc([N+](=O)[O-])c(S(=O)(=O)c2ccccc2)n1CC(C)C the results were TNAP act hiacc 1, TNAP inh no acc -7.3, TNAP inh hiacc -1.8, PTEN del growth 2.9*, Lmaj promast 95.3* and HCT116 bCat-KO 3.3*.
`O=C1C=CC2C(c3ccc4c(c3)OCO4)CC1N2Cc1ccccc1` (centres undefined) gave TNAP act hiacc 1.1, TNAP inh no acc -11.6, TNAP inh hiacc -6.8, PTEN del growth 23.7, Lmaj promast 99.8* and HCT116 bCat-KO 27.4.
Screening CCCCNC(=S)N(C)/N=C/c1c(C)[nH]c2ccccc12 returned TNAP act hiacc 1.1, TNAP inh no acc -6.2, TNAP inh hiacc -9.3, PTEN del growth 77.2, Lmaj promast 55.8* and HCT116 bCat-KO 86.2.
Screening Cc1c(CCOC(=O)C23CC4CC(CC(C)(C4)C2)C3)sc[n+]1CC(=O)c1ccccc1 returned TNAP act hiacc 0.7, TNAP inh no acc 3.1, TNAP inh hiacc 30.1 and Lmaj promast 2.9.
For O=S(=O)(c1ccc(-c2csc(Nc3ccc(F)cc3)n2)cc1)N1CCCC1 the results were TNAP act hiacc 1, TNAP inh no acc -8.5, TNAP inh hiacc -3.6, PTEN del growth 56.1, Lmaj promast 63.7* and HCT116 bCat-KO 69.2.
For CCCCc1ccc(S(=O)(=O)NCCc2ccncc2)cc1 the results were TNAP act hiacc 1, TNAP inh no acc 0.0, TNAP inh hiacc -2.7, PTEN del growth 71.0, Lmaj promast 84.4* and HCT116 bCat-KO 69.3.
`O=c1[nH]c(-c2ccc(Cl)cc2)cs1` gave TNAP act hiacc 1, TNAP inh no acc -11.8, TNAP inh hiacc -2.1 and Lmaj promast -4.7.
